Tests used:
[1] = target: T1, Amine oxidase [flavin-containing] A (Rattus norvegicus, UniProt P21396); assay: Inhibitory concentration against rat brain mitochondrial monoamine oxidase A
T1 sequence (P21396 whole entry): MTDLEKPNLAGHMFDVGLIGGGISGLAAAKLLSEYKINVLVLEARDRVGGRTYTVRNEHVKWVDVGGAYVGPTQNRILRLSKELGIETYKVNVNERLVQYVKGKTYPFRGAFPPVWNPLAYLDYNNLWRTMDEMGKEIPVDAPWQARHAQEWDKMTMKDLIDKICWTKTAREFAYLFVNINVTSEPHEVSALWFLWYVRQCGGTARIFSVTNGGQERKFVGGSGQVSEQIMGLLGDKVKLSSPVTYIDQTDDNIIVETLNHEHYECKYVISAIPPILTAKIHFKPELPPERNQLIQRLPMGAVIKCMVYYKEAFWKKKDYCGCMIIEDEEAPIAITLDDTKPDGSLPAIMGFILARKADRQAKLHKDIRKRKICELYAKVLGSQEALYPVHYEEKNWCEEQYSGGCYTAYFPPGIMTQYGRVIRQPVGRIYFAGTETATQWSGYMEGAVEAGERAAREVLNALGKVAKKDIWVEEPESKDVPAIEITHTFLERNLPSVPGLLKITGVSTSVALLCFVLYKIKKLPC
In short: (§1)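 Rat brain mitochondrial MAO extract preincubated with inhibitor 15 min at 37 °C in 50 mM potassium phosphate pH 7.4. [3H]serotonin added at 0.2 μM final, then 20 min incubation. Pargyline 2 mM blanks. Stopped with HCl, products extracted into ethyl acetate/toluene and counted radiometrically. Triplicates; IC50 from mean % inhibition vs log concentration.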

[2] = target: T2, Amine oxidase [flavin-containing] B (Rattus norvegicus, UniProt P19643); assay: Inhibitory activity against rat brain mitochondrial Monoamine oxidase B at 0.3 uM
T2 sequence (P19643 whole entry): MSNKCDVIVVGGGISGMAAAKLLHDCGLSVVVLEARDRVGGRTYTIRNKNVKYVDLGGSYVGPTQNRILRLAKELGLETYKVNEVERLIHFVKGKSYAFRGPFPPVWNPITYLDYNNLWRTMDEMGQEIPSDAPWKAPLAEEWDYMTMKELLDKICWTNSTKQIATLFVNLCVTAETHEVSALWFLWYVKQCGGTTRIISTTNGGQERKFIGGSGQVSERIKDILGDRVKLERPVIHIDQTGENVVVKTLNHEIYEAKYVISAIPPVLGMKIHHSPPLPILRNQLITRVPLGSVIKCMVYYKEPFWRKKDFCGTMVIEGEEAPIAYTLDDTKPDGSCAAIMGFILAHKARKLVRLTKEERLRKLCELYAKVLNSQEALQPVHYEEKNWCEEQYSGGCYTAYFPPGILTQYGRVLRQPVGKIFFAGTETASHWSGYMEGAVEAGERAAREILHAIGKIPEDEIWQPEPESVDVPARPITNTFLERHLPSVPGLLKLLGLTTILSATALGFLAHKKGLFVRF
In short: as §1, with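 “[14C]phenethylamine” for “[3H]serotonin”, “10” for “0.2”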

[3] = target: T1, Amine oxidase [flavin-containing] A; assay: Inhibition of the enzyme Monoamine oxidase A which was not completely reverserved after 24 hr of dialysis
In short: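 Reversibility: MAO extract preincubated with or without inhibitor 15 min at 37 °C, in duplicate, then dialysed 24 h at 4 °C with shaking against 0.1 M potassium phosphate pH 7.4, 5% sucrose, 1 mM dithiothreitol, buffer changed ca. 3 and 19 h. Undialysed portions held at 4 °C; both assayed together for MAO activity.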

[4] = target: T2, Amine oxidase [flavin-containing] B; assay: Inhibitory activity against rat brain mitochondrial Monoamine oxidase B at 1 uM
In short: as §1, with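 “[14C]phenethylamine” for “[3H]serotonin”, “10” for “0.2”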

[5] = target: T1, Amine oxidase [flavin-containing] A; assay: Inhibitory concentration against rat brain mitochondrial Monoamine oxidase A at 1 uM; in short: as §1
[6] = target: T1, Amine oxidase [flavin-containing] A; assay: Ex vivo value for inhibition of MAO A of rats sacrificed 2 hr after po administration; type: organism-based
In short: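 Rats dosed orally, killed 2 h later; brain MAO A inhibition then measured ex vivo.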

[7] = target: T1, Amine oxidase [flavin-containing] A; assay: Inhibition of the enzyme MAO A which was not completely reverserved after 24 hr of dialysis after po administration to rat (brain); type: organism-based; conditions: in vivo
[8] = target: T2, Amine oxidase [flavin-containing] B; assay: Inhibitory activity against rat brain mitochondrial Monoamine oxidase B
In short: as §1, with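 “[14C]phenethylamine” for “[3H]serotonin”, “10” for “0.2”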

[9] = target: T2, Amine oxidase [flavin-containing] B; assay: Inhibitory activity against rat brain mitochondrial Monoamine oxidase B at 10 uM
In short: as §1, with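 “[14C]phenethylamine” for “[3H]serotonin”, “10” for “0.2”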

[10] = target: T2, Amine oxidase [flavin-containing] B; assay: Inhibitory activity against rat brain mitochondrial Monoamine oxidase B at < 1 uM
In short: as §1, with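 “[14C]phenethylamine” for “[3H]serotonin”, “10” for “0.2”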

[11] = target: T1, Amine oxidase [flavin-containing] A; assay: Inhibitory concentration against rat brain mitochondrial Monoamine oxidase A at 10 uM; in short: as §1
[12] = target: T2, Amine oxidase [flavin-containing] B; assay: Inhibitory activity against rat brain mitochondrial Monoamine oxidase B at 0.1 uM
In short: as §1, with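 “[14C]phenethylamine” for “[3H]serotonin”, “10” for “0.2”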

[13] = target: T1, Amine oxidase [flavin-containing] A; assay: Inhibition of the enzyme Monoamine oxidase A which was not completely reverserved after 24 hr of dialysis after po administration to rat (brain); type: organism-based; conditions: in vivo
[14] = target: T1, Amine oxidase [flavin-containing] A; assay: Inhibitory concentration against rat brain mitochondrial Monoamine oxidase A at <1 uM; in short: as §1

IC50 [1] | Reversible [3] | inhibition at 1 µM [4] | Structure (SMILES) | also measured
40 nM | 2% | – | CCCc1ccc2c(c1)C(=O)c1ccc(C3=NCCN3)cc1S2(=O)=O | inhibition at 0.3 µM [2]: 0%
– | – | 3% | O=C1c2cc(C3=NCCN3)ccc2S(=O)(=O)c2cc(C3=NCCN3)ccc21 | inhibition at 1 µM [5]: 46%
300 nM | – | – | O=C1c2ccccc2S(=O)(=O)c2cc(C3=NCCN3)ccc21 | Ki [6]: 80 nM; inhibition at 0.3 µM [2]: 3%; Reversible [7]: 100%
10 nM | 5% | 33% | COc1ccc2c(c1)C(=O)c1ccc(C3=NCCN3)cc1S2(=O)=O | –
– | – | 18% | CN1CCN=C1c1ccc2c(c1)S(=O)(=O)c1ccccc1C2=O | Inhibition ([4]; 1 µM): 11%; inhibition at 1 µM [5]: 27%
200 nM | 62% | 12% | O=C1c2cc(F)ccc2S(=O)(=O)c2cc(C3=NCCN3)ccc21 | –
10 nM | – | – | CCc1ccc2c(c1)C(=O)c1ccc(C3=NCCN3)cc1S2(=O)=O | Ki [6]: 4 nM; inhibition at 10 µM [9]: 27%; Reversible [7]: 11%
20 nM | 26% | – | Cc1ccc2c(c1)C(=O)c1ccc(C3=NCCN3)cc1S2(=O)=O | inhibition at 10 µM [9]: 0%
– | – | -6% | O=C1c2ccccc2S(=O)(=O)c2c1cccc2C1=NCCN1 | inhibition at 1 µM [5]: -5%
10 nM | – | 0% | CCNc1ccc2c(c1)C(=O)c1ccc(C3=NCCN3)cc1S2(=O)=O | Reversible [13]: 0%
7 nM | 4% | 12% | CCOc1ccc2c(c1)C(=O)c1ccc(C3=NCCN3)cc1S2(=O)=O | –

Further lines, the compound ahead of its results:

Structure (SMILES) | IC50 [1] | Reversible [3] | inhibition at 1 µM [4] | also measured
O=c1c2ccccc2sc2c(C3=NCCN3)cccc12 | – | – | 10% | inhibition at 1 µM [5]: 7%
c1cc2c(cc1C1=NCCN1)Sc1cc(C3=NCCN3)ccc1O2 | 1000 nM | – | – | IC50 [8]: 10000 nM
Cc1nc(-c2ccc3c(c2)Sc2ccccc2O3)no1 | 200 nM | – | 14% | –
COc1ccc2c(c1)C(=O)c1ccc(-c3nnn(C)n3)cc1S2(=O)=O | 2 nM | 29% | – | IC50 [8]: 60 nM
O=S1(=O)c2ccccc2-c2cc(-c3nn[nH]n3)ccc21 | – | – | 0% | inhibition at 1 µM [5]: 9%
O=S1(=O)c2ccccc2Oc2ccc(C3=NCCN3)cc21 | 40 nM | 16% | – | Inhibition [10]: 59%
CC1CN=C(c2ccc3c(c2)S(=O)(=O)c2ccccc2C3=O)N1 (stereo not given) | – | – | – | inhibition at 10 µM [11]: 36%; inhibition at 10 µM [9]: 49%
CC(C)c1ccc2c(c1)C(=O)c1ccc(-c3nnn(C)n3)cc1S2(=O)=O | 5 nM | 0% | – | inhibition at 0.1 µM [12]: -30%
c1ccc2c(c1)Cc1cc(C3=NCCN3)ccc1-2 | – | – | 11% | inhibition at 1 µM [5]: 59%
COc1nnc(-c2ccc3c(c2)S(=O)(=O)c2ccccc2C3=O)o1 | 80 nM | – | 14% | –
[O-][S+]1c2ccccc2Sc2ccc(C3=NCCN3)cc21 (stereo not given) | – | – | 14% | inhibition at 1 µM [5]: 14%
O=c1c2ccc(-c3nnn(CCO)n3)cc2oc2ccc(OCCO)cc12 | – | – | – | Inhibition [10]: 18%; Inhibition [14]: 29%
O=C1c2ccccc2S(=O)(=O)c2cc(-c3nn[nH]n3)ccc21 [DOXANTRAZOLE] | – | – | – | inhibition at 10 µM [11]: 9%; inhibition at 10 µM [9]: 1%
c1ccc(Cn2c3ccccc3c3cc(C4=NCCN4)ccc32)cc1 | – | – | – | inhibition at 10 µM [11]: 20%; inhibition at 10 µM [9]: 61%
CCCOc1ccc2sc3cc(-c4nnc(C)o4)ccc3c(=O)c2c1 | 60 nM | 10% | – | IC50 [8]: 1000 nM
COc1ccc2c(c1)C(=O)c1ccc(-c3nnc(C)o3)cc1S2(=O)=O | 1 nM | 14% | – | IC50 [8]: 100 nM

— ChEMBL document CHEMBL1129565, “Selective inhibitors of monoamine oxidase. 3. Structure-activity relationship of tricyclics bearing imidazoline, oxadiazole, or tetrazole groups” (J Med Chem, 1996)
